In brackets after ≈: the same amount, converted by molar mass.
Experiments:
[1] = Stability in mouse liver microsomes assessed as compound remaining after 30 mins; assay type: ADME, Microsome; settings: read-out: Stability
Method in brief: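 Mouse liver microsomes, 30-min incubation. Result expressed as percent of parent remaining.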

[2] = molecular target: T1, Fatty acid synthase (Homo sapiens, UniProt P49327); experiment: Inhibition of full length recombinant human FASN using acetyl-CoA/malonyl-CoA as substrate preincubated for 60 mins followed by substrate addition and measured after 90 mins in presence of NADPH
Method in brief: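 Full-length recombinant human FASN. CoA released is detected as a fluorescent conjugate with the coumarin maleimide CPM. IC50 is the mean of at least two separate runs.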

[3] = tested on: PC-3; experiment: Antiproliferative activity against human PC3 cells after 96 hrs by MTT assay; assay type: functional, cell-based; settings: PC-3, 96 h
Method in brief: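 PC3 prostate cancer cells grown in medium with 10% lipid-reduced serum, a condition in which growth depends on de novo lipogenesis, in the presence of inhibitor. Antiproliferative IC50 reported as the mean of at least two separate runs.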

[4] = molecular target: T1, Fatty acid synthase; experiment: Inhibition of FASN in human BT474 cells preincubated for 1 hr followed by [14C]-acetate addition and measured after 4 hrs by scintillation counting assay; assay type: cell-based
Method in brief: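 BT474 breast cancer cells given 14C-acetate, which cellular FASN incorporates via acetyl-CoA into newly made radiolabeled palmitate. IC50 for blocking this incorporation is the mean of at least two separate runs.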

[5] = Kinetic solubility of compound at pH 7.4; assay type: physicochemical; settings: buffer, read-out: Kinetic_solubility
Method in brief: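 Kinetic solubility measured at pH 7.4.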

T1 sequence (P49327 whole entry): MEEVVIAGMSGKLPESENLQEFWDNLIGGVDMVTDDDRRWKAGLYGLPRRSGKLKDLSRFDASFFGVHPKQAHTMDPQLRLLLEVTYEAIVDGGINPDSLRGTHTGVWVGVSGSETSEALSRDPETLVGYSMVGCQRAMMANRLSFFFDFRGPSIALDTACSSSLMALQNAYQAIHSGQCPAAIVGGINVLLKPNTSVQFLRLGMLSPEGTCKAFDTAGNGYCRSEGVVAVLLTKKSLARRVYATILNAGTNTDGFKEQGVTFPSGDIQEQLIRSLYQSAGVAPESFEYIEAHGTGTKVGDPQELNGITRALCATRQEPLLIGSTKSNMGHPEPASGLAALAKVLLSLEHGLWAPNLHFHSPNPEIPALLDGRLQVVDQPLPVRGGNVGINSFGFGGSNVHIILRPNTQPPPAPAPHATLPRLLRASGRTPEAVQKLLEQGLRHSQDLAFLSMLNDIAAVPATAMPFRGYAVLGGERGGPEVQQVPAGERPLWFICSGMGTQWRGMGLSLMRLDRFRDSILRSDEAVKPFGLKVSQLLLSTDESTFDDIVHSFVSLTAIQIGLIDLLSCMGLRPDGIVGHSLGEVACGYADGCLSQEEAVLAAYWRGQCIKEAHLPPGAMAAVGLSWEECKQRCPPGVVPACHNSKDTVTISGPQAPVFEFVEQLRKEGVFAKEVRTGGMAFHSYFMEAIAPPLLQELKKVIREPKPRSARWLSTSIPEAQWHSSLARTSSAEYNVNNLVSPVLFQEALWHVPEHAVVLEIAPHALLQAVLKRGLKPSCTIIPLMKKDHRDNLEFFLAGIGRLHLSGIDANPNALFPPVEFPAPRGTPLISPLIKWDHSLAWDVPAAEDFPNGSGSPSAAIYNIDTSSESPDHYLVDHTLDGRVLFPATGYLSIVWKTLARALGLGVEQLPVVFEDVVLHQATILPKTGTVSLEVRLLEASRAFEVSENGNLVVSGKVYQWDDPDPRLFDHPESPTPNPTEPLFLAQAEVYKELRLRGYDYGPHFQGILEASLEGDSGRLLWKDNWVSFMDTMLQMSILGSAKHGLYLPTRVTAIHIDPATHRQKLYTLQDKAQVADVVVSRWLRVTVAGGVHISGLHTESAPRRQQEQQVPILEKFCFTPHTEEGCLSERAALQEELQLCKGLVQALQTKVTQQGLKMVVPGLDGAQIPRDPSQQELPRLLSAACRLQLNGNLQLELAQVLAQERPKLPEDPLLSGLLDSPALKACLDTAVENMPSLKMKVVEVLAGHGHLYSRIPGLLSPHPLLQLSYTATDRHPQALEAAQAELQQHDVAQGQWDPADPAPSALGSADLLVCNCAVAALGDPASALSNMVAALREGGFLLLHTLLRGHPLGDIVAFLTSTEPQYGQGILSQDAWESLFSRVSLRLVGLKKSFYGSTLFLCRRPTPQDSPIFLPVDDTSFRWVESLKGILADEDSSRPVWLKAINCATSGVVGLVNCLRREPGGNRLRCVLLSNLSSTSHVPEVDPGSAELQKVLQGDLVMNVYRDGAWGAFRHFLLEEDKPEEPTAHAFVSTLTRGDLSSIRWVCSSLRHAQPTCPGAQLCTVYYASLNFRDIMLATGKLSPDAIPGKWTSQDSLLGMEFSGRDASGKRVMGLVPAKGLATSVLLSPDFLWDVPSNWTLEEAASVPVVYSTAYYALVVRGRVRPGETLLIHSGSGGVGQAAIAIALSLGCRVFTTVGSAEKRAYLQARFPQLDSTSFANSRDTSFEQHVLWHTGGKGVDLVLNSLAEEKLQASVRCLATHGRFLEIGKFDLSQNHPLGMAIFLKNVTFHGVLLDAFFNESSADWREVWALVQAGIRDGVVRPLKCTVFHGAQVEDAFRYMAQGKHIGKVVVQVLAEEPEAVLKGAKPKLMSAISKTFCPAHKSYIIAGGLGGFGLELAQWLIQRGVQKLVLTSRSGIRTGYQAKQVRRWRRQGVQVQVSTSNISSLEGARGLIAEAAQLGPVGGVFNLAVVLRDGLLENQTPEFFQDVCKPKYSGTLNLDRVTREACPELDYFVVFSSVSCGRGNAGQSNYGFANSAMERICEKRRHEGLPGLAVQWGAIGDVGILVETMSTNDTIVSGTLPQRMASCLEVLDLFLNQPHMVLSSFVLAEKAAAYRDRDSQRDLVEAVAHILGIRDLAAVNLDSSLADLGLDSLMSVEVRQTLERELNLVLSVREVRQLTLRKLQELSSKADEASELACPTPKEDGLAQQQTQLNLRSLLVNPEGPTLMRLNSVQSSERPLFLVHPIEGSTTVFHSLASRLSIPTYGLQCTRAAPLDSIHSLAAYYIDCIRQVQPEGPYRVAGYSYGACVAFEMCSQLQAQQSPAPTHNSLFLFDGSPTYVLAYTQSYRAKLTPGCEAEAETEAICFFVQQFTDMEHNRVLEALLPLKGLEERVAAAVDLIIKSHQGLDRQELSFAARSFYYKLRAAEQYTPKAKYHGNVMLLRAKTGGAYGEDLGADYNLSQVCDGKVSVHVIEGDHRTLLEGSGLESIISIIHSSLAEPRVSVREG

| Compound | remaining at 0.5 h [1] [%] | IC50 [2] [nM] | IC50 [3] [nM] | IC50 [4] [nM] | solubility kinetic [5] [µM] |
| --- | --- | --- | --- | --- | --- |
| O=C(c1ccc(-c2ccc3scnc3c2)cc1)N1CCN(C(=O)C2(O)CC2)CC1 | 88 | 32 | 17 | 11 | 95 (≈ 38.7 µg/mL) |
| O=C(c1ccc(-c2ccc3ccccc3n2)cc1)N1CCN(C(=O)C2(O)CC2)CC1 | 79 | 32 | 2 | 101 | 71 (≈ 28.5 µg/mL) |
| COc1ccc(-c2ccc(C(=O)N3CCN(C(=O)C4(O)CC4)CC3)cc2)c(Cl)c1 | – | 3100 | – | – | – |
| O=C(c1ccc(-c2ccccc2)cc1)N1CCN(C(=O)C2(O)CCC2)CC1 | 85 | 1800 | – | – | – |
| O=C(c1ccc(-c2ccc(F)cc2Cl)cc1)N1CCN(C(=O)C2(O)CC2)CC1 | 69 | 310 | – | 4960 | 67 (≈ 27 µg/mL) |
| CC(C)(O)C(=O)N1CCN(C(=O)c2ccc(-c3ccccc3)cc2)CC1 | 99 | 35000 | – | – | – |
| O=C(c1ccc(-c2ccc3[nH]ccc3c2)cc1)N1CCN(C(=O)C2(O)CC2)CC1 | 55 | 16 | 4 | 18 | 60 (≈ 23.4 µg/mL) |
| O=C(c1ccc(-c2cnc3cccnc3c2)cc1)N1CCN(C(=O)C2(O)CC2)CC1 | 89 | > 5000 | – | > 125000 | 95 (≈ 38.2 µg/mL) |
| O=C(c1ccc(-c2ccccc2)cc1)N1CCN(C(=O)C2(O)CCCC2)CC1 | – | > 50000 | – | – | – |
| O=C(c1ccc(-c2nc3ccc(Cl)cc3o2)cc1)N1CCN(C(=O)C2(O)CC2)CC1 | 92 | 97 | 29 | 104 | 7 (≈ 2.98 µg/mL) |
| O=C(c1ccc(-c2ccccc2)cc1)N1CCN(C(=O)C2CCCC2)CC1 | – | > 50000 | – | – | – |
| O=C(c1ccc(-c2nc3ccccc3s2)cc1)N1CCN(C(=O)C2(O)CC2)CC1 | 84 | 57 | 214 | 67 | 18 (≈ 7.33 µg/mL) |
| O=C(c1ccc(-c2ccccc2)cc1)N1CCN(C(=O)C2(O)CC2)CC1 | 95 | 350 | – | – | – |
| O=C(c1ccc(-c2ccc3ocnc3c2)cc1)N1CCN(C(=O)C2(O)CC2)CC1 | 60 | 142 | 142 | 257 | 92 (≈ 36 µg/mL) |

Reference: ChEMBL document CHEMBL4400560, “Discovery and optimization of novel piperazines as potent inhibitors of fatty acid synthase (FASN)” (Bioorg Med Chem Lett, 2019)
